Results from different studies.
Lines come from different studies, so protocols differ.
Target: cAMP-dependent protein kinase catalytic subunit alpha (PRKACA, Homo sapiens, UniProt P17612)

SMILES	read-out	mode	method	concentration	pH	endpoint	value
COc1ncccc1-c1cnn2ccc(N3CCN(C(=O)OC(C)C)CC3)nc12	binding	–	competition with immobilised ligand	1 µM	–	remaining binding	66%
Cn1cc(-c2cccc(N3CCc4c(sc5c4CC(C)(C)C5)C3=O)c2CO)cc(Nc2ccncn2)c1=O	enzyme activity	inhibitor	–	1 µM	–	inhibition	-3%
Cn1cncc1[C@@](O)(COc1ccc(C#N)cc1-c1ccc(OC(F)(F)F)cc1)c1ccc(C#N)cc1	cell-free assay	–	competition with immobilised ligand	1 µM	–	remaining binding	94%
C#Cc1n[nH]c2c(-c3cn([C@@H](C)c4ccccc4)c(=O)[nH]c3=O)cc(F)cc12	enzyme activity	inhibitor	–	0.1 µM	–	inhibition	0%
O=c1[nH]c2ccccc2n1C1CCN(Cc2ccc(-c3[nH]c4cc5ncnc5cc4nc3-c3ccccc3)cc2)CC1	cell-free assay	–	–	0.5 µM	–	remaining signal	106%
Cn1cc(-c2cc(F)cc(N3CCn4c(cc5c4CCCC5)C3=O)c2CO)cc(Nc2ccc(N3CCN(C4COC4)CC3)cn2)c1=O	enzyme activity	inhibitor	–	0.1 µM	–	inhibition	6%
Nc1ncnc2c1ncn2[C@@H]1O[C@H](COP(=O)(O)OP(=O)(O)OP(=O)(O)O)[C@@H](O)[C@H]1O	enzyme activity	substrate	–	–	pH 7.4	Km	16.9 µM
Nc1ncc(-c2nc(N3CCOCC3)nc(N3CCOCC3)n2)c(C(F)F)n1	binding	–	competition with immobilised ligand	10 µM	–	remaining binding	85%
Cc1nn(C)cc1-c1nc2c(N3CCN(Cc4ccc(Cl)cc4)CC3)c(Cl)cnc2[nH]1	binding	–	competition with immobilised ligand	1 µM	–	remaining binding	57%
C#Cc1n[nH]c2c(-c3cn(C(C)c4ccccn4)c(=O)[nH]c3=O)cc(F)cc12 (stereo not shown)	enzyme activity	inhibitor	–	1 µM	–	inhibition	15.6%
